# In article PMC3466779 (Biochemistry, 2012):
# “And” between values parts separate entries of the source, which are not always exact repeats. Equal entries are not always repeated.
# Tests used:
# MtATP-PRT [1] = biological target: T1, MtATP-PRT (Mycobacterium tuberculosis, UniProt P9WMN1); test: Steady-state kinetics: initial velocities of the forward reaction; type: biochemical
# T1 sequence (P9WMN1 1-284): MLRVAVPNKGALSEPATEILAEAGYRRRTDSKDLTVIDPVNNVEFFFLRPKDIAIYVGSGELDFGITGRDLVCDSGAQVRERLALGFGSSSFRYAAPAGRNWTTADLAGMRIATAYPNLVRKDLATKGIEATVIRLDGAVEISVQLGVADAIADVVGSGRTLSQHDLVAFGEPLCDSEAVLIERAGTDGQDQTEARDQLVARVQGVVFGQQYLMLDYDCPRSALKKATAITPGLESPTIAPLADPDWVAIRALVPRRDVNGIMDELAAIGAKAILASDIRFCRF
# MtATP-PRT [2] = biological target: T1, MtATP-PRT; test: pH studies of L-histidine inhibition; type: biochemical; conditions: 0.8 mM PRPP fixed
# MtATP-PRT [3] = biological target: T1, MtATP-PRT; test: STD-NMR saturation transfer; type: binding; conditions: 0.6 mM L-histidine, 30 μM HisG, 25 °C
# In short: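 STD 1H NMR was run at 14.4 T with 30 μM enzyme and 0.6 mM L-histidine in 50 mM sodium phosphate at each pH, 25 °C. Saturation times of 0.2–2.0 s in 0.2 s steps were recorded interleaved, with on-resonance protein presaturation at 0.8 ppm. A single off-resonance control used 2 s. Water was suppressed by excitation sculpting. Read-out was percent transfer per histidine proton.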
# MtATP-PRT [4] = biological target: T1, MtATP-PRT; test: Gel filtration, solution oligomeric state; conditions: 20 mM Tris-HCl pH 8, 100 mM NaCl; 2 mM L-histidine, or ATP
# In short: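 Recombinant enzyme was expressed in E. coli BL21(DE3)pLysS and Ni-NTA purified. It was injected at 0.1–10 mg/mL onto a Sephacryl S-200 column calibrated with molecular-weight standards. Elution was isocratic for 1.5 column volumes at 0.5 mL/min in 20 mM Tris-HCl pH 8, 100 mM NaCl, with or without 2 mM L-histidine. Apparent mass was read from elution position.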
# [5] = biological target: Lactococcus lactis ATP-PRT; conditions: pH 8; cited from earlier work
# MtATP-PRT [6] = biological target: T1, MtATP-PRT; test: Steady-state inhibition studies with L-histidine; type: biochemical; conditions: for Kii: 7 mM MgCl2, 200 mM KCl
# [7] = no reference given, cited from earlier work
# MtATP-PRT [8] = biological target: T1, MtATP-PRT; test: Pre-steady-state stopped-flow burst kinetics; type: biochemical
compound,measurement,setting,value
O[C@@H](CS)[C@@H](O)CS [DTT],effect of the thiol reducing agent on the time course,MtATP-PRT [1]; data not shown,did not alter the time course
N[C@@H](Cc1c[nH]cn1)C(=O)O [L-histidine],Kii,"MtATP-PRT [2]; pH 8.00, varied ATP",4 µM and 4.0 ± 0.4 µM
same,Kii,"MtATP-PRT [2]; pH 8.25, varied ATP",7.9 ± 1.5 µM
same,Kii,"MtATP-PRT [2]; pH 8.50 (pH series), varied ATP",28.3 ± 2.1 µM
same,Kii,"MtATP-PRT [2]; pH 8.75, varied ATP",26.8 ± 1.5 µM
same,Kii,"MtATP-PRT [2]; pH 9.00, varied ATP",50.4 ± 5.5 µM
same,Kii,"MtATP-PRT [2]; pH 9.25, varied ATP",109.4 ± 6.8 µM
same,"% saturation transfer to L-histidine protons, Cα-H",MtATP-PRT [3]; pH 5.5,0%
same,"% saturation transfer to L-histidine protons, Cβ-H2",MtATP-PRT [3]; pH 5.5,0%
same,"% saturation transfer to L-histidine protons, Cδ2-H",MtATP-PRT [3]; pH 5.5,0%
same,"% saturation transfer to L-histidine protons, Cε1-H",MtATP-PRT [3]; pH 5.5,0%
same,"% saturation transfer to L-histidine protons, Cα-H",MtATP-PRT [3]; pH 6.0,0%
same,"% saturation transfer to L-histidine protons, Cβ-H2",MtATP-PRT [3]; pH 6.0,0%
same,"% saturation transfer to L-histidine protons, Cδ2-H",MtATP-PRT [3]; pH 6.0,0%
same,"% saturation transfer to L-histidine protons, Cε1-H",MtATP-PRT [3]; pH 6.0,0%
same,"% saturation transfer to L-histidine protons, Cα-H",MtATP-PRT [3]; pH 6.5,0%
same,"% saturation transfer to L-histidine protons, Cβ-H2",MtATP-PRT [3]; pH 6.5,0%
same,"% saturation transfer to L-histidine protons, Cδ2-H",MtATP-PRT [3]; pH 6.5,0%
same,"% saturation transfer to L-histidine protons, Cε1-H",MtATP-PRT [3]; pH 6.5,0%
same,"% saturation transfer to L-histidine protons, Cα-H",MtATP-PRT [3]; pH 7.5,0%
same,"% saturation transfer to L-histidine protons, Cβ-H2",MtATP-PRT [3]; pH 7.5,0%
same,"% saturation transfer to L-histidine protons, Cδ2-H",MtATP-PRT [3]; pH 7.5,0%
same,"% saturation transfer to L-histidine protons, Cε1-H",MtATP-PRT [3]; pH 7.5,0%
same,"% saturation transfer to L-histidine protons, Cα-H",MtATP-PRT [3]; pH 8.0,0%
same,"% saturation transfer to L-histidine protons, Cβ-H2",MtATP-PRT [3]; pH 8.0,0%
same,"% saturation transfer to L-histidine protons, Cδ2-H",MtATP-PRT [3]; pH 8.0,36.9%
same,"% saturation transfer to L-histidine protons, Cε1-H",MtATP-PRT [3]; pH 8.0,40.4%
same,"% saturation transfer to L-histidine protons, Cα-H",MtATP-PRT [3]; pH 8.5,0%
same,"% saturation transfer to L-histidine protons, Cβ-H2",MtATP-PRT [3]; pH 8.5,0%
same,"% saturation transfer to L-histidine protons, Cδ2-H",MtATP-PRT [3]; pH 8.5,81.6%
same,"% saturation transfer to L-histidine protons, Cε1-H",MtATP-PRT [3]; pH 8.5,88.2%
same,"% saturation transfer to L-histidine protons, Cα-H",MtATP-PRT [3]; pH 9.0,0%
same,"% saturation transfer to L-histidine protons, Cβ-H2",MtATP-PRT [3]; pH 9.0,0%
same,"% saturation transfer to L-histidine protons, Cδ2-H",MtATP-PRT [3]; pH 9.0,100%
same,"% saturation transfer to L-histidine protons, Cε1-H",MtATP-PRT [3]; pH 9.0,100%
same,influence of ligand on the hexameric oligomeric state of MtATP-PRT,MtATP-PRT [4],not influenced
same,Ki,[5],81 µM
same,Ki,MtATP-PRT [6],25.7 ± 12.8 µM
same,IC50,"MtATP-PRT [6]; IC50,L-histidine, 50 mM Tris-HCl pH 8.5, 7 mM MgCl2, 200 mM KCl, 1.6 mM ATP, 0.8 mM PRPP, 25 °C",33.3 µM and 33 µM
same,Hill number,"MtATP-PRT [6]; IC50 curve, pH 8.5, 1.6 mM ATP, 0.8 mM PRPP",1.5
same,Kii,"MtATP-PRT [6]; pH 8.50 (Tris-HCl), varied ATP, 0.8 mM PRPP fixed, 25 °C",27.9 ± 1.9 µM
same,Kii,"MtATP-PRT [6]; pH 8.50, varied PRPP, 1.6 mM ATP fixed, 25 °C",23.5 ± 6.5 µM
same,nature of inhibition versus ATP (in words),"MtATP-PRT [6]; varied ATP, saturating PRPP, pH 8.5",linear and uncompetitive
same,nature of inhibition versus PRPP (in words),"MtATP-PRT [6]; varied PRPP, saturating ATP, pH 8.5",linear and noncompetitive
same,pKa of the imidazole group,[7]; background statement,~6.0
same,pKa of the α-amino group,[7]; stated in discussion,~9
same,Kd,MtATP-PRT [8],27.9 ± 3.2 µM
same,koff,"MtATP-PRT [8]; pH 8.5, read-out: koff,L-histidine",0.95 ± 0.03 s⁻¹
same,kon,"MtATP-PRT [8]; pH 8.5, read-out: kon,L-histidine",4880 ± 717 M⁻¹ s⁻¹
[Cl-].[Cl-].[Mg+2] [MgCl2],"Kact,Mg^2+","MtATP-PRT [1]; Table 1, saturating substrates, 200 mM KCl, 25 °C",1900 ± 600 µM
same,Apparent Kact for MgCl2,"MtATP-PRT [1]; saturating concentrations of both substrates, 200 mM KCl",1.9 ± 0.6 mM
